# NF-kB neuron act – compounds increasing NF-kB expression in human neuronal cells; fold change at 12.5 µM; NF-kB reporter expression; active compounds read high; actives 1.6% (n = 190,000); in the data active means fold change above about 3.3
# APP 5'UTR act – activates APP 5'UTR luciferase reporter; SH-SY5Y APP 5'UTR luciferase reporter, luminescence; zero percent = DMSO vehicle wells; activation, % at 2 µM; actives 1% (n = 190,000);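 active means activation above a set limit, based on mean plus 3 SD of controls, cut at about 140% in these data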
# STAT1 activator – activators of IFN-gamma induced STAT1 signaling. NIH 3T3 STAT1-luciferase reporter, luminescence; 100% = IFN-gamma alone, no compound. activation (% of control), % at 5.5 µM. actives 2.6% (n = 200,000). AID 932;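 active means activation above the screen-wide mean activation plus 3 SD, cut at about 130% in these data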;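 further: raw ratio to IFN-gamma control signal so 100% means no change and 0% no light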
# STAT3 activator – STAT3 signaling activation | actives 0.91% (n = 190,000) | activation (% of control), % at 5.6 µM | AID 871 | U3A cells, IL-6 STAT3-luciferase reporter, luminescence; 100% = signal with IL-6 EC80 alone;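 active means activation above the screen-wide mean of compound activation plus 3 SD, cut at about 130% in these data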;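 further: 0% = background luminescence of wells with medium and substrate only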
#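 Material: human STAT1-deficient U3A cells with stable STAT3-luciferase reporter / Probe or stimulus: IL-6 stimulus at 33 ng/mL final / Schedule: 1 h compound pre-exposure, 6 h IL-6 stimulation, 37 °C / Technique: luminescence / Read-out basis: percent of IL-6-only median luminescence / Control set: IL-6-only high control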
# Pf gametocyte – kills late stage P. falciparum gametocytes. P. falciparum stage V gametocytes, ATP luminescence, 24 h. inhibition, % at 10.9 µM. actives 0.065% (n = 150,000);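 active means inhibition above the mean plus 3 SD of compounds within the control limits, set per campaign, cut at about 38% in these data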;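 further: 0% = DMSO wells and 100% = medium only without gametocytes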
# STAT1 blocker – reduces IFN-gamma driven STAT1 reporter signal; inhibition, % at 5.5 µM; AID 920; NIH 3T3 STAT1-luciferase reporter, luminescence; actives 0.35% (n = 200,000);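 active means inhibition above a set limit, the mean inhibition across all tested compounds plus 3 SD, cut at about 34% in these data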;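 further: 0% = IFN-gamma with DMSO and 100% = IFN-gamma with 300 µM nifuroxazide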
# STAT1 act conf – STAT1 activation, confirmation assay. shares compounds with STAT1 activator. NIH 3T3 STAT1-luciferase reporter, IFN-gamma potentiation, luminescence; 100% = IFN-gamma EC80 alone, no compound. activation (% of control), % at 5.7 µM. actives 97% (n = 1,200);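 active means activation above a set limit carried over from the earlier primary STAT1 screen, cut at about 140% in these data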;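 further: simple ratio to median IFN-gamma plus DMSO wells so 0% means no light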
# NFkB act STAT1ct – NF-kappaB activation in STAT1 activator counter-screen | shares compounds with STAT1 activator | HEK293T NF-kB luciferase reporter, TNF-alpha stimulated, luminescence; 100% = TNF-alpha with vehicle only | activation (% of control), % at 5.7 µM | actives 43% (n = 1,200);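 active means activation above the mean of solvent-only control wells plus 3 SD, set per campaign, cut at about 130% in these data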;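 further: TNF-alpha given at a submaximal dose yielding about 80% of full reporter signal; values are well signal over median control so 100% means no change and 0% no light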
# STAT3 act STAT1c – human STAT3 activation in STAT1 activator counter-screen; shares compounds with STAT1 activator; U3A cells STAT3-luciferase reporter, IL-6, luminescence; cells lack STAT1; 100 = IL-6 alone, no compound effect; activation (% of control), % at 5.7 µM; actives 46% (n = 1,200); AID 1316;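 active means activation above the solvent-only control well mean plus 3 SD, set per plate batch, cut at about 110% in these data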;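 further: 0% = no luminescence and 100% = median IL-6 plus DMSO wells; higher means more STAT3 reporter activation so hits are non-selective activators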
# An asterisk follows results filed as active; . = no result shown. Compounds with a hit are over-represented: about 3.9% of the library has one in this group of screens.
SMILES,NF-kB neuron act,APP 5'UTR act,STAT1 activator,STAT3 activator,Pf gametocyte,STAT1 blocker,STAT1 act conf,NFkB act STAT1ct,STAT3 act STAT1c
COc1ccc2oc(-c3ccco3)cc(=O)c2c1,1.3,83,160*,82,-2,-65,183*,122,105
Cc1ccc(OCC(=O)NNC(=O)C2CCCO2)c(C)c1 (stereo not given),.,15,108,95,34,-8,.,.,.
O=C(Cc1cccs1)Nc1cccc(-c2nc3cc4ccccc4cc3[nH]2)c1,4.8*,195*,197*,100,20,-107,270*,158*,106
C/C(CC(=O)Nc1cc(Cl)ccc1C)=N\NC(N)=O,.,.,.,.,10,.,.,.,.
O=C(NCc1ccccc1Cl)c1cc2ccccc2oc1=O,.,.,.,.,3,.,.,.,.
COC(=O)c1ccc(NC(=S)Nc2ccccn2)cc1,3,.,165*,96,.,-72,190*,135*,100
c1ccc(CSCc2cn3ccccc3n2)cc1,5.1*,105,153*,97,13,-59,168*,132,111*
Nc1c(-c2ccccc2)cnc2cc(-c3ccccc3)nn12,4.8*,290*,158*,77,-15,-65,276*,134*,98
CCOC(=O)C1(Cc2ccccc2)CCN(Cc2ccc3cc(NC(C)=O)ccc3n2)CC1,0.71,12,94,101,-20,5,.,.,.
O=C(NC1CC1)C1=C[C@H](C2CCCCC2)C[C@H](OCc2ccc(CO)cc2)O1,1.1,-1,158*,.,11,-60,105,101,94
Cc1cs/c(=N/C(=S)Nc2ccccc2)n1C,4*,133,178*,94,-8,-87,204*,133,107
CN(C)c1ccc(C(=O)/C=C/c2ccco2)cc1,5.6*,204*,168*,74,-2,-76,178*,120,122*
CCCCc1ccc(-c2ccc(C)cc2O)nc1,7.2*,203*,156*,57,.,-60,198*,110,85
CCOc1ccc(C(=O)NCc2cccs2)cc1,1.7,.,100,114,.,-5,.,.,.
Cc1cc(C)n(-c2nnc(NC34CC5CC(CC(C5)C3)C4)nn2)n1,2.5,134,162*,124,.,-70,182*,145*,159*
Cc1ccc(NC(=S)c2nc3ccccc3[nH]2)c(C)c1,3.2,133,169*,87,.,-77,191*,122,113*
COc1ccc2oc(C(=O)c3ccccc3)c(N)c2c1,6.1*,144*,174*,94,.,-81,175*,141*,107
NC(=O)CC(NC(=O)Cc1cccc2ccccc12)c1ccc(NCCCN2CCCC2=O)c([N+](=O)[O-])c1 (stereo not given),.,.,.,.,9,.,.,.,.
N#C/C(=C\c1cccs1)C(=O)Nc1nccs1,4.1*,54,207*,113,5,-117,229*,150*,114*
CCC(C)C(NC(=O)C1CCC(C)CC1)C(=O)NC1CCN(Cc2ccccc2)CC1 (stereo not given),1.1,12,93,.,.,7,.,.,.
c1ccc(-c2[nH]ncc2CN2CCN(Cc3ccc4c(c3)OCO4)CC2)cc1,.,.,.,.,19,.,.,.,.
Cc1ccc(C(C)C)c(OCc2nn(CC(=O)c3ccc(OC(F)F)cc3)c3[n+]2CCCCC3)c1,0.37,-9,87,102,.,12,.,.,.
O=C(Nc1ccc(-c2nc3ccccc3o2)cc1)c1cccnc1,2.6,45,166*,88,.,-72,185*,146*,98
Cc1[nH]n(-c2ccccc2)c(=O)c1/C=C1\C=NN=C1c1ccccc1,.,.,.,.,-13,.,.,.,.
OCC[C@@H]1C[C@H](O)[C@@H](O)[C@]2(OCc3ccccc32)O1,.,.,.,.,4,.,.,.,.
SMILES,NF-kB neuron act,APP 5'UTR act,STAT1 activator,STAT3 activator,Pf gametocyte,STAT1 blocker,STAT1 act conf,NFkB act STAT1ct,STAT3 act STAT1c
S=c1[nH]c(-c2ccccc2)cn1/N=C/c1ccccc1Br,0.92,20,120,99,.,-23,.,.,.
CC(=O)c1cnc2cc(-c3ccccc3)nn2c1C,2.9,16,170*,86,.,-77,195*,131,109
Cc1c(C(=O)Nc2ccc(Br)cc2)cnn1C,2.7,32,152*,116,-4,-59,159*,120,118*
O=C(Nc1ccc2c(c1)CCC2)c1ccc(F)cc1,8.5*,197*,174*,71,-2,-81,233*,114,87
COc1ccccc1-n1c(SCC(N)=O)nc2sc3c(c2c1=O)CCC3,.,.,.,.,9,.,.,.,.
COc1ncccc1-c1nnn(-c2ccc(C)cc2)n1,3.7*,98,152*,.,.,-54,205*,141*,117*
COc1ccc2nc(-c3ccccc3)[nH]c2c1,5.5*,178*,153*,74,6,-45,199*,124,104
Cc1nnc(SC(C)C(=O)Nc2c(C)n(C)n(-c3ccccc3)c2=O)n1N (stereo not given),1,-2,100,100,.,-1,.,.,.
CCSc1nnc(-c2ccc(Cl)cc2)c2ccccc12,1,1,100,92,17,0,.,.,.
COc1ncccc1-c1nnn(-c2ccc(Cl)c(Cl)c2)n1,4*,106,158*,.,.,-61,164*,132,101
CCOc1ccc(NC(=S)N2CCC(C(=O)c3ccc(F)cc3)CC2)cc1,.,.,.,.,-4,.,.,.,.
O=S1(=O)N=C(Nc2nc3c(s2)CCCC3)c2ccccc21,6.2*,123,152*,96,2,-54,194*,129,126*
Cc1ccc(C(=O)Nc2ccc(-c3csc(C)n3)cc2)cc1,2.6,186*,164*,92,-13,-72,187*,133,93
Cc1ccc(C(=O)Cn2c(C(=O)OCCO)cc3ccccc32)cc1,.,.,.,.,-27,.,.,.,.
CN(C)/C=C/C(=O)c1ccc(-c2ccc(Cl)cc2Cl)o1,2.4,47,125,91,-10,-30,.,.,.
CN1CCN(CCC(=O)Nc2ccc(F)c(F)c2)CC1,1.3,5,102,98,.,-2,.,.,.
C/C(=N\NC(=O)c1c[nH]c2ccccc12)c1ccccn1,0.92,-47,157*,96,0,-64,198*,120,105

# Assay outcomes from PubChem BioAssay.
